Results gathered from unrelated publications.
Protocols differ between the studies behind these lines.
Target: Serine/threonine-protein kinase PAK 1 (PAK1, Homo sapiens, UniProt Q13153)

Compound | read-out | mode | technique | concentration | quantity | value
O=S(=O)(Nc1cc(Sc2ncn[nH]2)c(O)c2ccccc12)c1ccc(-c2ccccc2)cc1 | enzyme activity | inhibitor | – | 1 µM | remaining activity | ≥ 75%
CS(=O)(=O)Nc1cccc(-c2csc(NC(=O)CSc3nc4nccnc4c(=O)n3CCc3ccccc3)n2)c1 | enzyme activity | inhibitor | – | 10 µM | inhibition | -2%
CC(=O)C1=C(C)N(c2cccc(C(F)(F)F)c2)C(=O)N[C@@H]1c1ccc(C#N)nc1 | cell-free assay | – | competition with immobilised ligand | 1 µM | remaining binding | 91.2%
CN(C)C1CCN(CC#Cc2nn(C3CCCC3)c3nc(NCc4ccccc4)ncc23)C1 (stereo not shown) | enzyme activity | inhibitor | FRET | 1 µM | inhibition | 4%
COc1ccc2c(c1)O[C@@H](c1ccc(OC)c(OC)c1)C[C@H]2NC(=O)C1(c2ccc3c(c2)OC(F)(F)O3)CC1 | cell-free assay | – | competition with immobilised ligand | 1 µM | remaining binding | 89%
Cc1cnc(NC2CCOCC2)nc1-n1cnc(C(=O)NC(CN)c2cc(F)cc(Cl)c2)c1 (stereo not shown) | enzyme activity | inhibitor | radiometric | 1 µM | remaining activity | 51%
O=C1Nc2ccc(Cl)cc2C1=Cc1cc(Cl)c(O)c(Cl)c1 | cell-free assay | – | – | 0.5 µM | remaining signal | 97.2%
CC(C)(O)[C@H]1CC[C@H](Nc2ccc3ncc(-c4cccc(C(F)(F)F)c4)n3n2)CC1 | enzyme activity | inhibitor | – | 1 µM | remaining activity | 92.7%
CC(C)(C)c1nc2c(s1)c1nc(N)ncc1c1ccc(NS(=O)(=O)c3c(F)cccc3F)c(F)c12 | enzyme activity | inhibitor | radiometric | 1 µM | remaining activity | 93%
Nc1cnc(N2CCc3cc(S(=O)(=O)Nc4c(F)cc(Cl)cc4F)cc(N4CCCC4=O)c32)nc1 | cell-free assay | – | competition with immobilised ligand | 1 µM | remaining binding | 89%
Oc1ccc(-c2nc(-c3ccncc3)c(-c3ccc(F)cc3)[nH]2)cc1 | cell-free assay | – | – | 0.5 µM | remaining signal | 97.3%
Cc1sc(C(=O)NC2COC2)cc1-n1cc(NC(=O)Nc2c(F)cccc2Cl)cn1 | enzyme activity | inhibitor | – | 10 µM | remaining activity | 104%
N#CCCc1ccc2c(c1)-c1[nH]c3ccc([N+](=O)[O-])cc3c1CC(=O)N2 | cell-free assay | – | – | 0.5 µM | remaining signal | 52.1%
Cc1c(C(=O)O)cc(-c2ccc(C3CCNCC3)cc2)c2ccc(-c3ccc(C(F)(F)F)cc3)cc12 | cell-free assay | – | competition with immobilised ligand | 1 µM | remaining binding | 100%
CC/C(=N\NC(=O)NCc1cccc(O)c1)c1ccc(O)c(C)c1O | enzyme activity | inhibitor | – | 0.1 µM | inhibition | -6.4%
CCOC(=O)c1cc2cc(-c3cc(C(=O)NCc4ccc(C(=O)O)cc4)nn3C)ccc2[nH]1 | cell-free assay | – | competition with immobilised ligand | 0.1 µM | remaining binding | 92%
COc1cc2ncnc(Nc3ccc(Oc4ccccc4)cc3C)c2cc1OC | enzyme activity | inhibitor | – | 1 µM | inhibition | 4%
CCOCCn1cc(C(=O)Nc2ccc(-n3nc(-c4cccnc4)cc3C(F)(F)F)cn2)ccc1=O | cell-free assay | – | competition with immobilised ligand | 1 µM | remaining binding | 96%
Cc1cc(NC(=O)c2cccc3cc(-c4cccc5[nH]nc(N)c45)ccc23)ccc1F | enzyme activity | inhibitor | – | 0.1 µM | activity vs control | 94%
